From ChEMBL document CHEMBL1821701, “Stereochemical analysis of leubethanol, an anti-TB-active serrulatane, from Leucophyllum frutescens” (2011)
Values after ≈ are worked out from the molar mass of the structure shown.

System: Mycobacterium tuberculosis
Test: Antitubercular activity against drug sensitive Mycobacterium tuberculosis H37Rv ATCC 27294 by microplate Alamar blue assay
Format: functional
How it was run: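 Modified microplate Alamar Blue assay. H37Rv ATCC 27294 is susceptible to streptomycin, isoniazid, rifampin, ethambutol and pyrazinamide. Clinical isolate CIBIN/UMF15:99 is resistant to the same five drugs. Test stocks were 2 mg/mL in 20% DMSO in Middlebrook 7H9 broth, filter-sterilized. Final concentrations ran from 100 to 0.78 µg/mL. Read-out was MIC, at least in triplicate.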

Row | Compound | MIC
1 | NNC(=O)c1ccncc1 [ISONIAZID] | 0.06 µg/mL (≈ 0.438 µM)
2 | CC[C@@H](CO)NCCN[C@@H](CC)CO [ETHAMBUTOL] | 2 µg/mL (≈ 9.79 µM)
3 | CC(C)=CCC[C@H](C)[C@@H]1CC[C@@H](C)c2c(O)cc(C)cc21 [LEUBETHANOL] | 12.5 µg/mL (≈ 43.6 µM)
4 | CO[C@H]1/C=C/O[C@@]2(C)Oc3c(C)c(O)c4c(O)c(c(/C=N/N5CCN(C)CC5)c(O)c4c3C2=O)NC(=O)/C(C)=C\C=C\[C@H](C)[C@H](O)[C@@H](C)[C@@H](O)[C@@H](C)[C@H](OC(C)=O)[C@@H]1C [RIFAMPIN] | 0.06 µg/mL (≈ 0.0729 µM)
5 | CN[C@@H]1[C@H](O[C@H]2[C@H](O[C@H]3[C@H](O)[C@@H](O)[C@H](N=C(N)N)[C@@H](O)[C@@H]3N=C(N)N)O[C@@H](C)[C@]2(O)C=O)O[C@@H](CO)[C@H](O)[C@H]1O [STREPTOMYCIN] | 0.5 µg/mL (≈ 0.86 µM)
